Experimental data published in ChEMBL document CHEMBL4354820, “Optimizing Targeted Inhibitors of P-Glycoprotein Using Computational and Structure-Guided Approaches” (J Med Chem, 2019).

What follows are molecules tested against T1, ATP-dependent translocase ABCB1 (Homo sapiens, UniProt P08183) (assay: Inhibition of P-gp overexpressed in human DU145-TxR cells assessed as increase in cellular accumulation of calcein AM at 2 uM pretreated followed by calcein AM addition by fluorescence imaging analysis). Conditions: not given; call rule not given here.
T1 sequence (P08183 whole entry): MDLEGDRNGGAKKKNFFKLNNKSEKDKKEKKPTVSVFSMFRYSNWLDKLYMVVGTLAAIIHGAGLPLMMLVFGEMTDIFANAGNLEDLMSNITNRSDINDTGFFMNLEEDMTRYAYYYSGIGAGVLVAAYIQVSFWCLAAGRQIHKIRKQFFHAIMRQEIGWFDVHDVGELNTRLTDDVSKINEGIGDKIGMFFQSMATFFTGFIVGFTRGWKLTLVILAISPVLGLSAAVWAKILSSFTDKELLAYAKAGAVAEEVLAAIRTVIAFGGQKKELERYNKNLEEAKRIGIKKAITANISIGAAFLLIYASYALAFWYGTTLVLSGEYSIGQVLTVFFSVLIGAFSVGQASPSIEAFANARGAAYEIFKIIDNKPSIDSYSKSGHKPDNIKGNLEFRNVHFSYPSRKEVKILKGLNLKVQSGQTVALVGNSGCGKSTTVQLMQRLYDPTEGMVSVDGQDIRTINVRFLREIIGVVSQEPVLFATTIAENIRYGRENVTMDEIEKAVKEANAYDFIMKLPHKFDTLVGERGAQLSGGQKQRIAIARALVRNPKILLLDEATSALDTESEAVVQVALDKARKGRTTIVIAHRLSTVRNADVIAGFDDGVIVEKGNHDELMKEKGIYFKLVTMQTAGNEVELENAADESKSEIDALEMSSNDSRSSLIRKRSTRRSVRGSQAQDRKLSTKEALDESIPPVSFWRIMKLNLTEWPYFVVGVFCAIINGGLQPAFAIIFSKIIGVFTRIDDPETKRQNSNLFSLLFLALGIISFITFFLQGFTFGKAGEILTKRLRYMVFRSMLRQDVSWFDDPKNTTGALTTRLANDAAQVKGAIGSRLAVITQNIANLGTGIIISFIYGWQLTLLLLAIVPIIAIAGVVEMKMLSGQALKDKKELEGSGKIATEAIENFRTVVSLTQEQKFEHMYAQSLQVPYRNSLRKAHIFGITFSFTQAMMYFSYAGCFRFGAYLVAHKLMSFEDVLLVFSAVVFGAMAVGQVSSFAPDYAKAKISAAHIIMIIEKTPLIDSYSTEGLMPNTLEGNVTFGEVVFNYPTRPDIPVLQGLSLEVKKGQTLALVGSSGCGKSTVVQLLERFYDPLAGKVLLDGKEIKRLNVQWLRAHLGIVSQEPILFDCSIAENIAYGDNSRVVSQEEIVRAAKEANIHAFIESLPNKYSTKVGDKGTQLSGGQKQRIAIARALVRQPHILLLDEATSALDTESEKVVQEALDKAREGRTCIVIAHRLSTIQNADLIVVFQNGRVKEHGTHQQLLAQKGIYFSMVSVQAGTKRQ
Assay type: cell-based
Outline: (§1)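 Confluent DU145TXR monolayers in phenol red-free RPMI 1640 given 2 μM inhibitor (DMSO vehicle) and 1 μg mL−1 calcein AM, either added together or after a 6 h inhibitor-only preincubation at 37 °C. Calcein fluorescence (ex 485 / em 535 nm) read over 60 min at 20 min intervals. Six replicates, at least two independent experiments.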

Row | Structure (SMILES) | inhibition (INH)
1 | COc1cc(NC(=O)CSCC(=O)Nc2cc(-c3cc(C)c(C)cc3C)nn2-c2ccccc2)cc(OC)c1OC | Active
2 | Cc1cc(C)c(-c2cc(NC(=O)CSCC(=O)c3ccc4c(c3)Cc3ccccc3-4)n(-c3ccccc3)n2)cc1C | Active

These molecules were tested against T1, ATP-dependent translocase ABCB1 (assay: Reversal of P-gp mediated multidrug resistance in human DU145-TxR cells overexpressing P-gp assessed as potentiation of paclitaxel-induced cytotoxicity by measuring fold reduction paclitaxel IC50 at 7 uM after 48 hrs by MTT assay relative to paclitaxel alone). Conditions: not given.
Assay type: cell-based
Outline: (§2)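 DU145TXR cells seeded at 3000 per well, 24 h later treated 48 h with paclitaxel alone or with 3, 5, 7 or 10 μM inhibitor in complete medium (DMSO vehicle). MTT 4 h, formazan dissolved in DMSO, A570 read, background subtracted, viability relative to DMSO. IC50 by four-parameter nonlinear fit; eight replicates, at least two experiments. Fold values compare paclitaxel alone or with parent inhibitor.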

Row | Structure (SMILES) | fold change (FC)
3 | COc1cc(NC(=O)CSCC(=O)Nc2cc(-c3cc(C)c(C)cc3C)nn2-c2ccccc2)cc(OC)c1OC | 3312
4 | Cc1cc(C)c(-c2cc(NC(=O)CSCC(=O)c3ccc4c(c3)Cc3ccccc3-4)n(-c3ccccc3)n2)cc1C | 34

These molecules were tested against T1, ATP-dependent translocase ABCB1 (assay: Reversal of P-gp mediated multidrug resistance in human DU145-TxR cells overexpressing P-gp assessed as potentiation of paclitaxel-induced cytotoxicity by measuring fold reduction paclitaxel IC50 at 5 uM after 48 hrs by MTT assay relative to paclitaxel alone). Conditions: not given.
Assay type: cell-based
Outline: as §2

Row | Structure (SMILES) | fold change (FC)
5 | COc1cc(NC(=O)CSCC(=O)Nc2cc(-c3cc(C)c(C)cc3C)nn2-c2ccccc2)cc(OC)c1OC | 1116
6 | Cc1cc(C)c(-c2cc(NC(=O)CSCC(=O)c3ccc4c(c3)Cc3ccccc3-4)n(-c3ccccc3)n2)cc1C | 14

These molecules were tested against T1, ATP-dependent translocase ABCB1 (assay: Reversal of P-gp mediated multidrug resistance in human DU145-TxR cells overexpressing P-gp assessed as potentiation of paclitaxel-induced cytotoxicity by measuring fold reduction paclitaxel IC50 at 3 uM after 48 hrs by MTT assay relative to paclitaxel alone). Conditions: not given.
Assay type: cell-based
Outline: as §2

Row | Structure (SMILES) | fold change (FC)
7 | COc1cc(NC(=O)CSCC(=O)Nc2cc(-c3cc(C)c(C)cc3C)nn2-c2ccccc2)cc(OC)c1OC | 11
8 | Cc1cc(C)c(-c2cc(NC(=O)CSCC(=O)c3ccc4c(c3)Cc3ccccc3-4)n(-c3ccccc3)n2)cc1C | 8

The molecules below were run against T1, ATP-dependent translocase ABCB1 (assay: Reversal of P-gp mediated multidrug resistance in human DU145-TxR cells overexpressing P-gp assessed as potentiation of paclitaxel-induced cytotoxicity by measuring fold reduction paclitaxel IC50 at 3 uM after 48 hrs by MTT assay relative to parent compound). Conditions: not given.
Assay type: cell-based
Outline: as §2

Row | Structure (SMILES) | fold change (FC)
9 | COc1cc(NC(=O)CSCC(=O)Nc2cc(-c3cc(C)c(C)cc3C)nn2-c2ccccc2)cc(OC)c1OC | 3.4
10 | Cc1cc(C)c(-c2cc(NC(=O)CSCC(=O)c3ccc4c(c3)Cc3ccccc3-4)n(-c3ccccc3)n2)cc1C | 2.4

Each molecule was assayed against T1, ATP-dependent translocase ABCB1 (assay: Reversal of P-gp mediated multidrug resistance in human DU145-TxR cells overexpressing P-gp assessed as potentiation of paclitaxel-induced cytotoxicity by measuring fold reduction paclitaxel IC50 at 10 uM after 48 hrs by MTT assay relative to paclitaxel alone). Conditions: not given.
Assay type: cell-based
Outline: as §2

Row | Structure (SMILES) | fold change (FC)
11 | COc1cc(NC(=O)CSCC(=O)Nc2cc(-c3cc(C)c(C)cc3C)nn2-c2ccccc2)cc(OC)c1OC | 30286
12 | Cc1cc(C)c(-c2cc(NC(=O)CSCC(=O)c3ccc4c(c3)Cc3ccccc3-4)n(-c3ccccc3)n2)cc1C | 37

The molecules below were run against T1, ATP-dependent translocase ABCB1 (assay: Reversal of P-gp mediated multidrug resistance in human DU145-TxR cells overexpressing P-gp assessed as potentiation of paclitaxel-induced cytotoxicity by measuring fold reduction paclitaxel IC50 at 5 uM after 48 hrs by MTT assay relative to parent compound). Conditions: not given.
Assay type: cell-based
Outline: as §2

Row | Structure (SMILES) | fold change (FC)
13 | COc1cc(NC(=O)CSCC(=O)Nc2cc(-c3cc(C)c(C)cc3C)nn2-c2ccccc2)cc(OC)c1OC | 102
14 | Cc1cc(C)c(-c2cc(NC(=O)CSCC(=O)c3ccc4c(c3)Cc3ccccc3-4)n(-c3ccccc3)n2)cc1C | 1.3

The molecules below were run against T1, ATP-dependent translocase ABCB1 (assay: Reversal of P-gp mediated multidrug resistance in human DU145-TxR cells overexpressing P-gp assessed as potentiation of paclitaxel-induced cytotoxicity by measuring fold reduction paclitaxel IC50 at 7 uM after 48 hrs by MTT assay relative to parent compound). Conditions: not given.
Assay type: cell-based
Outline: as §2

Row | Structure (SMILES) | fold change (FC)
15 | COc1cc(NC(=O)CSCC(=O)Nc2cc(-c3cc(C)c(C)cc3C)nn2-c2ccccc2)cc(OC)c1OC | 92
16 | Cc1cc(C)c(-c2cc(NC(=O)CSCC(=O)c3ccc4c(c3)Cc3ccccc3-4)n(-c3ccccc3)n2)cc1C | 1

These molecules were tested against T1, ATP-dependent translocase ABCB1 (assay: Reversal of P-gp mediated multidrug resistance in human DU145-TxR cells overexpressing P-gp assessed as potentiation of paclitaxel-induced cytotoxicity by measuring fold reduction paclitaxel IC50 at 10 uM after 48 hrs by MTT assay relative to parent compound). Conditions: not given.
Assay type: cell-based
Outline: as §2

Row | Structure (SMILES) | fold change (FC)
17 | COc1cc(NC(=O)CSCC(=O)Nc2cc(-c3cc(C)c(C)cc3C)nn2-c2ccccc2)cc(OC)c1OC | 300
18 | Cc1cc(C)c(-c2cc(NC(=O)CSCC(=O)c3ccc4c(c3)Cc3ccccc3-4)n(-c3ccccc3)n2)cc1C | 0.4

The molecules below were run against T1, ATP-dependent translocase ABCB1 (assay: Inhibition of P-gp overexpressed in human DU145-TxR cells assessed as increase in cellular accumulation of calcein AM at 2 uM preincubated for 6 hrs followed by calcein AM addition by fluorescence imaging analysis). Conditions: not given.
Assay type: cell-based
Outline: as §1

Row | Structure (SMILES) | inhibition (INH)
19 | COc1cc(NC(=O)CSCC(=O)Nc2cc(-c3cc(C)c(C)cc3C)nn2-c2ccccc2)cc(OC)c1OC | Active
20 | Cc1cc(C)c(-c2cc(NC(=O)CSCC(=O)c3ccc4c(c3)Cc3ccccc3-4)n(-c3ccccc3)n2)cc1C | Active

These molecules were tested against T2, P-glycoprotein (ABCB1, mouse MDR3) ATPase (Mus musculus, UniProt P21447) (assay: Stimulation of verampil-mediated ATPase hydrolysis in recombinant mouse MDR3 expressed in Pichia pastoris measured after 30 mins in presence of NADH by coupled enzyme assay (reference value: 100 +/- 8 %)). Conditions: recombinant mouse MDR3 (P-gp) expressed in Pichia pastoris, read-out: Activity.
T2 sequence (P21447 whole entry): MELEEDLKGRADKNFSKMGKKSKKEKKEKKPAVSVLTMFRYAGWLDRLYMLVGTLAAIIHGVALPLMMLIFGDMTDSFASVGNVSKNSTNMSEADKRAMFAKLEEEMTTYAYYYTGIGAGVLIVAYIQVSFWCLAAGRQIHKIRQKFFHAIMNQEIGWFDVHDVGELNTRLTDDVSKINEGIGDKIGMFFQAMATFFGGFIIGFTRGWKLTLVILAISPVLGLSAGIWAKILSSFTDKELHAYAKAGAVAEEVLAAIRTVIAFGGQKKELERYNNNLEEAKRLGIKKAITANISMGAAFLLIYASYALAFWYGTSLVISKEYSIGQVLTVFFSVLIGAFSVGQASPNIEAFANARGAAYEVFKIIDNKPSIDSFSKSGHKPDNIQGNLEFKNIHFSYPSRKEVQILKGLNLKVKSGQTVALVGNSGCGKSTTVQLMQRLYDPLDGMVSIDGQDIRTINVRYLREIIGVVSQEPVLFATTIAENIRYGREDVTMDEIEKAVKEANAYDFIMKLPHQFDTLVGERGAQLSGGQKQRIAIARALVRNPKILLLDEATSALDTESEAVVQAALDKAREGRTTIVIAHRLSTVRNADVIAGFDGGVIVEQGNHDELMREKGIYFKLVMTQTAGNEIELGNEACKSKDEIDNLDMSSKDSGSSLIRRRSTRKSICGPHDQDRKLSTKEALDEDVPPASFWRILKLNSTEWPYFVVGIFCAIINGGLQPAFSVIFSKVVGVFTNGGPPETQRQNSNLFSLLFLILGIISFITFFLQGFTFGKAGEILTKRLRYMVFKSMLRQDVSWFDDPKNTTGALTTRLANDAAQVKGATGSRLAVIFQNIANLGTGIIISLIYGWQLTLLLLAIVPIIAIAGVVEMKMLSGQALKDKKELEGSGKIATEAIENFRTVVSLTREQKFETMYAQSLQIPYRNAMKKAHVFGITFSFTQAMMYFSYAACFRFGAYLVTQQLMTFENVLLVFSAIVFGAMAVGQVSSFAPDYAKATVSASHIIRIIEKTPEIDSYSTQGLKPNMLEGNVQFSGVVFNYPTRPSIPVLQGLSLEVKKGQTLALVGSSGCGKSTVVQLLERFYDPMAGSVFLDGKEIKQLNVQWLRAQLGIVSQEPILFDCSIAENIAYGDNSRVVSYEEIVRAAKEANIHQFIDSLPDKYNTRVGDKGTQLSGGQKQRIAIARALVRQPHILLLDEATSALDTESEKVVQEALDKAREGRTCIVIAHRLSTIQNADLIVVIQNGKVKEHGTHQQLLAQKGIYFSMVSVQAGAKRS
Set-up: scale not given: the % may be the effect or the level left

Row | Structure (SMILES) | Activity at 0.5 h
21 | COc1cc(NC(=O)CSCC(=O)Nc2cc(-c3cc(C)c(C)cc3C)nn2-c2ccccc2)cc(OC)c1OC | 194%

These molecules were tested against T2, P-glycoprotein (ABCB1, mouse MDR3) ATPase (assay: Effect on verampil-mediated ATPase hydrolysis of recombinant mouse MDR3 expressed in Pichia pastoris measured after 30 mins in presence of NADH by coupled enzyme assay (reference value: 100 +/- 8 %)). Conditions: recombinant mouse MDR3 (P-gp) expressed in Pichia pastoris, read-out: Activity.
Set-up: scale not given: the % may be the effect or the level left

Row | Structure (SMILES) | Activity at 0.5 h
22 | Cc1cc(C)c(-c2cc(NC(=O)CSCC(=O)c3ccc4c(c3)Cc3ccccc3-4)n(-c3ccccc3)n2)cc1C | 108%

These molecules were tested against T2, P-glycoprotein (ABCB1, mouse MDR3) ATPase (assay: Effect on basal ATPase hydrolysis of recombinant mouse MDR3 expressed in Pichia pastoris measured after 30 mins in presence of NADH by coupled enzyme assay (reference value: 100 +/- 7 %)). Conditions: recombinant mouse MDR3 (P-gp) expressed in Pichia pastoris, read-out: Activity.
Set-up: scale not given: the % may be the effect or the level left

Row | Structure (SMILES) | Activity at 0.5 h
23 | Cc1cc(C)c(-c2cc(NC(=O)CSCC(=O)c3ccc4c(c3)Cc3ccccc3-4)n(-c3ccccc3)n2)cc1C | 105%

Each molecule was assayed against T1, ATP-dependent translocase ABCB1 (assay: Inhibition of P-gp overexpressed in human DU145-TxR cells assessed as increase in intracellular compound accumulation after 2.5 hrs in presence of tariquidar by LC-MS/MS analysis). Conditions: not given.
Assay type: cell-based
Outline: (§3)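 P-gp-overexpressing DU145TXR cells exposed to test compounds with or without tariquidar. Intracellular compound measured by LC–MS/MS, with daunorubicin as a transported-substrate control. Ratio is accumulation with tariquidar divided by accumulation without.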

Row | Structure (SMILES) | inhibition (INH)
24 | COc1cc(NC(=O)CSCC(=O)Nc2cc(-c3cc(C)c(C)cc3C)nn2-c2ccccc2)cc(OC)c1OC | Active

What follows are molecules tested against T1, ATP-dependent translocase ABCB1 (assay: Ratio of inhibition of P-gp overexpressed in human DU145-TxR cells assessed as increase in intracellular compound accumulation after 2.5 hrs in presence of tariquidar by LC-MS/MS analysis to Inhibition of P-gp overexpressed in human DU145-TxR cells assessed as decrease in intracellular compound accumulation after 2.5 hrs in absence of tariquidar by LC-MS/MS analysis). Conditions: not given.
Assay type: cell-based
Outline: as §3

Row | Structure (SMILES) | Ratio
25 | COc1cc(NC(=O)CSCC(=O)Nc2cc(-c3cc(C)c(C)cc3C)nn2-c2ccccc2)cc(OC)c1OC | 1.9
26 | Cc1cc(C)c(-c2cc(NC(=O)CSCC(=O)c3ccc4c(c3)Cc3ccccc3-4)n(-c3ccccc3)n2)cc1C | 1.1

What follows are molecules tested against T3, P-glycoprotein (ABCB1, MDR1) ATPase (Homo sapiens, UniProt P08183) (assay: Inhibition of verampil-stimulated ATPase hydrolysis in recombinant human MDR1 expressed in Pichia pastoris measured after 30 mins in presence of NADH by coupled enzyme assay (reference value: 100 +/- 6 %)). Conditions: recombinant human MDR1 (P-gp) expressed in Pichia pastoris.
T3 sequence (P08183 whole entry): as the sequence (P08183 whole entry) above
Set-up: scale not given: the % may be the effect or the level left

Row | Structure (SMILES) | Activity at 0.5 h
27 | COc1cc(NC(=O)CSCC(=O)Nc2cc(-c3cc(C)c(C)cc3C)nn2-c2ccccc2)cc(OC)c1OC | 61%
28 | Cc1cc(C)c(-c2cc(NC(=O)CSCC(=O)c3ccc4c(c3)Cc3ccccc3-4)n(-c3ccccc3)n2)cc1C | 64%

The molecules below were run against T3, P-glycoprotein (ABCB1, MDR1) ATPase (assay: Effect on basal ATPase hydrolysis of recombinant human MDR1 expressed in Pichia pastoris measured after 30 mins in presence of NADH by coupled enzyme assay (reference value: 100 +/- 5 %)). Conditions: recombinant human MDR1 (P-gp) expressed in Pichia pastoris, read-out: Activity.
Set-up: scale not given: the % may be the effect or the level left

Row | Structure (SMILES) | Activity at 0.5 h
29 | COc1cc(NC(=O)CSCC(=O)Nc2cc(-c3cc(C)c(C)cc3C)nn2-c2ccccc2)cc(OC)c1OC | 89%

What follows are molecules tested against T3, P-glycoprotein (ABCB1, MDR1) ATPase (assay: Basal ATPase hydrolysis in recombinant human MDR1 expressed in Pichia pastoris measured after 30 mins in presence of NADH by coupled enzyme assay (reference value: 100 +/- 5 %)). Conditions: recombinant human MDR1 (P-gp) expressed in Pichia pastoris.
Set-up: scale not given: the % may be the effect or the level left

Row | Structure (SMILES) | Activity at 0.5 h
30 | Cc1cc(C)c(-c2cc(NC(=O)CSCC(=O)c3ccc4c(c3)Cc3ccccc3-4)n(-c3ccccc3)n2)cc1C | 69%

The molecules below were run against P-glycoprotein 1 Abcb1a (Mus musculus) (assay: Inhibition of spin-labelled adenine nucleotide interaction with mouse MDR3 P-gp expressed in Escherichia coli BL21 (DE3) assessed as apparent dissociation constant by ESR analysis (reference value: 36.5 +/- 3.6 uM)). Conditions: not given.

Row | Structure (SMILES) | Kd
31 | COc1cc(NC(=O)CSCC(=O)Nc2cc(-c3cc(C)c(C)cc3C)nn2-c2ccccc2)cc(OC)c1OC | 20.1 µM
32 | Cc1cc(C)c(-c2cc(NC(=O)CSCC(=O)c3ccc4c(c3)Cc3ccccc3-4)n(-c3ccccc3)n2)cc1C | 23.1 µM

What follows are molecules tested on P-glycoprotein 1 Abcb1a (Mus musculus) (assay: Inhibition of 2',3'-(2,2,5,5,-tetramethyl-3-pyrroline-l-oxyl-3-carboxylic acid ester)ATP interaction with mouse MDR3 P-gp expressed in Escherichia coli BL21 (DE3) assessed as reduction in ATP binding from 2 to 1 of nucleotide to mol of protein by ESR analysis (reference value: 1.8 +/- 0.1)). Conditions: not given.

Row | Structure (SMILES) | Activity
33 | COc1cc(NC(=O)CSCC(=O)Nc2cc(-c3cc(C)c(C)cc3C)nn2-c2ccccc2)cc(OC)c1OC | 1.2
34 | Cc1cc(C)c(-c2cc(NC(=O)CSCC(=O)c3ccc4c(c3)Cc3ccccc3-4)n(-c3ccccc3)n2)cc1C | 1.7
